Measurements published in ChEMBL document CHEMBL5247575 (J Med Chem, 2018).
≈ marks a conversion by molar mass, not a printed value.

How the values were obtained:
Bacteria = experiment: Inhibition of bacteria ADC-7 assessed as Koff rate using nitrocefin as substrate incubated for 30 mins
Pseudomonas aeruginosa [1] = experiment: Antibacterial activity against Pseudomonas aeruginosa 839 by broth microdilution method; assay type: functional
Escherichia coli [2] = experiment: Synergistic antibacterial activity against Escherichia coli DH10B assessed as cefepime MIC at 4 ug/ml by broth microdilution method; assay type: functional; details: dose 4 µg/ml
Escherichia coli [3] = experiment: Synergistic antibacterial activity against Escherichia coli DH10B transfected with pBR322-catI-KPC-2 assessed as cefepime MIC at 4 ug/ml by broth microdilution method; assay type: functional; details: dose 4 µg/ml
Outline: (§1)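 Broth microdilution per CLSI guidelines, using custom frozen panels. […] Each partner drug was also tested alone. MICs were run in triplicate and the modal value is reported.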

Escherichia coli [4] = experiment: Synergistic antibacterial activity against Escherichia coli DH10B transfected with pBC SK (-) OXA-48 assessed as cefepime MIC at 4 ug/ml by broth microdilution method; assay type: functional; details: dose 4 µg/ml; outline: as §1
Acinetobacter baumannii [5] = experiment: Synergistic antibacterial activity against ADC deleted Acinetobacter baumannii assessed as cefepime MIC at 4 ug/ml by broth microdilution method; assay type: functional; details: dose 4 µg/ml
Acinetobacter baumannii [6] = experiment: Synergistic antibacterial activity against ADC deleted Acinetobacter baumannii transfected with pWH1266 OXA-23 assessed as cefepime MIC at 4 ug/ml by broth microdilution method; assay type: functional; details: dose 4 µg/ml
Klebsiella pneumoniae [7] = experiment: Synergistic antibacterial activity against Klebsiella pneumoniae 660/1568 producing KPC-3 assessed as cefepime MIC at 4 ug/ml by broth microdilution method; assay type: functional; details: dose 4 µg/ml; outline: as §1
Klebsiella pneumoniae [8] = experiment: Synergistic antibacterial activity against Klebsiella pneumoniae 935/1884 producing KPC-3 assessed as cefepime MIC at 4 ug/ml by broth microdilution method; assay type: functional; details: dose 4 µg/ml
Klebsiella pneumoniae [9] = experiment: Synergistic antibacterial activity against Klebsiella pneumoniae 972/1910 producing KPC-3 assessed as cefepime MIC at 4 ug/ml by broth microdilution method; assay type: functional; details: dose 4 µg/ml
Klebsiella pneumoniae [10] = experiment: Synergistic antibacterial activity against Klebsiella pneumoniae 11978 producing OXA-48 assessed as cefepime MIC at 4 ug/ml by broth microdilution method; assay type: functional; details: dose 4 µg/ml; outline: as §1
Acinetobacter baumannii [11] = experiment: Synergistic antibacterial activity against Acinetobacter baumannii PR363 producing OXA-23 assessed as cefepime MIC at 4 ug/ml by broth microdilution method; assay type: functional; details: dose 4 µg/ml
Acinetobacter baumannii [12] = experiment: Synergistic antibacterial activity against Acinetobacter baumannii PR381 producing OXA-24/40 assessed as cefepime MIC at 4 ug/ml by broth microdilution method; assay type: functional; details: dose 4 µg/ml
Acinetobacter baumannii [13] = experiment: Synergistic antibacterial activity against Acinetobacter baumannii PR408 producing OXA-24/40 assessed as cefepime MIC at 4 ug/ml by broth microdilution method; assay type: functional; details: dose 4 µg/ml
Acinetobacter baumannii [14] = experiment: Synergistic antibacterial activity against Acinetobacter baumannii PR476 producing OXA-24/40 assessed as cefepime MIC at 4 ug/ml by broth microdilution method; assay type: functional; details: dose 4 µg/ml
Escherichia coli [15] = experiment: Synergistic antibacterial activity against Escherichia coli DH10B assessed as cefepime MIC at 8 ug/ml by broth microdilution method; assay type: functional; details: dose 8 µg/ml
Escherichia coli [16] = experiment: Synergistic antibacterial activity against Escherichia coli DH10B transfected with pBC SK (-) KPC-2 assessed as cefepime MIC at 8 ug/ml by broth microdilution method; assay type: functional; details: dose 8 µg/ml
Escherichia coli [17] = experiment: Synergistic antibacterial activity against Escherichia coli DH10B transfected with pBC SK (-) OXA-48 assessed as cefepime MIC at 8 ug/ml by broth microdilution method; assay type: functional; details: dose 8 µg/ml; outline: as §1
Acinetobacter baumannii [18] = experiment: Synergistic antibacterial activity against ADC deleted Acinetobacter baumannii assessed as cefepime MIC at 8 ug/ml by broth microdilution method; assay type: functional; details: dose 8 µg/ml
Klebsiella pneumoniae [19] = experiment: Synergistic antibacterial activity against Klebsiella pneumoniae 729/1679 producing KPC-3 assessed as cefepime MIC at 8 ug/ml by broth microdilution method; assay type: functional; details: dose 8 µg/ml; outline: as §1
Klebsiella pneumoniae [20] = experiment: Synergistic antibacterial activity against Klebsiella pneumoniae 761/1723 producing KPC-3 assessed as cefepime MIC at 8 ug/ml by broth microdilution method; assay type: functional; details: dose 8 µg/ml; outline: as §1
Klebsiella pneumoniae [21] = experiment: Synergistic antibacterial activity against Klebsiella pneumoniae 440/1360 producing KPC-2 assessed as cefepime MIC at 8 ug/ml by broth microdilution method; assay type: functional; details: dose 8 µg/ml; outline: as §1
Klebsiella pneumoniae [22] = experiment: Synergistic antibacterial activity against Klebsiella pneumoniae CAV 1636 producing OXA-181 assessed as cefepime MIC at 8 ug/ml by broth microdilution method; assay type: functional; details: dose 8 µg/ml
Klebsiella pneumoniae [23] = experiment: Synergistic antibacterial activity against Klebsiella pneumoniae jefferson 1775 producing OXA-48 assessed as cefepime MIC at 8 ug/ml by broth microdilution method; assay type: functional; details: dose 8 µg/ml
Pseudomonas aeruginosa [24] = experiment: Synergistic antibacterial activity against Pseudomonas aeruginosa CL232 assessed as cefepime MIC at 8 ug/ml by broth microdilution method; assay type: functional; details: dose 8 µg/ml
Acinetobacter baumannii [25] = experiment: Synergistic antibacterial activity against Acinetobacter baumannii PR359 producing OXA-23 assessed as cefepime MIC at 8 ug/ml by broth microdilution method; assay type: functional; details: dose 8 µg/ml
Acinetobacter baumannii [26] = experiment: Synergistic antibacterial activity against ADC deleted Acinetobacter baumannii transfected with pWH1266 OXA-23 assessed as meropenem MIC at 4 ug/ml by broth microdilution method; assay type: functional; details: dose 4 µg/ml
Klebsiella pneumoniae [27] = experiment: Synergistic antibacterial activity against Klebsiella pneumoniae 660/1568 producing KPC-3 assessed as meropenem MIC at 4 ug/ml by broth microdilution method; assay type: functional; details: dose 4 µg/ml; outline: as §1
Klebsiella pneumoniae [28] = experiment: Synergistic antibacterial activity against Klebsiella pneumoniae 1315/2198 producing KPC-3 assessed as meropenem MIC at 4 ug/ml by broth microdilution method; assay type: functional; details: dose 4 µg/ml; outline: as §1
Klebsiella pneumoniae [29] = experiment: Synergistic antibacterial activity against Klebsiella pneumoniae CAV 1543 producing OXA-48 assessed as meropenem MIC at 4 ug/ml by broth microdilution method; assay type: functional; details: dose 4 µg/ml
Klebsiella pneumoniae [30] = experiment: Synergistic antibacterial activity against Klebsiella pneumoniae jefferson 1775 producing OXA-48 assessed as meropenem MIC at 4 ug/ml by broth microdilution method; assay type: functional; details: dose 4 µg/ml
Klebsiella pneumoniae [31] = experiment: Synergistic antibacterial activity against Klebsiella pneumoniae 901/1860 producing KPC-3 assessed as meropenem MIC at 8 ug/ml by broth microdilution method; assay type: functional; details: dose 8 µg/ml
Klebsiella pneumoniae [32] = experiment: Synergistic antibacterial activity against Klebsiella pneumoniae 977/1916 producing KPC-3 assessed as meropenem MIC at 8 ug/ml by broth microdilution method; assay type: functional; details: dose 8 µg/ml
Klebsiella pneumoniae [33] = experiment: Synergistic antibacterial activity against Klebsiella pneumoniae 1354/2241 producing KPC-3 assessed as meropenem MIC at 8 ug/ml by broth microdilution method; assay type: functional; details: dose 8 µg/ml; outline: as §1
Klebsiella pneumoniae [34] = experiment: Synergistic antibacterial activity against Klebsiella pneumoniae CAV 1636 producing OXA-181 assessed as meropenem MIC at 8 ug/ml by broth microdilution method; assay type: functional; details: dose 8 µg/ml
Pseudomonas aeruginosa [35] = experiment: Synergistic antibacterial activity against Pseudomonas aeruginosa 715 assessed as meropenem MIC at 8 ug/ml by broth microdilution method; assay type: functional; details: dose 8 µg/ml
Acinetobacter baumannii [36] = experiment: Synergistic antibacterial activity against Acinetobacter baumannii PR359 producing OXA-23 assessed as meropenem MIC at 8 ug/ml by broth microdilution method; assay type: functional; details: dose 8 µg/ml
Outline: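 Broth microdilution per CLSI guidelines in frozen panels. Test compound held at fixed 8 mg/L while the partner β-lactam concentration was increased. Run in triplicate; modal MIC reported.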

Klebsiella pneumoniae [37] = experiment: Antibacterial activity against Klebsiella pneumoniae jefferson 1775 producing OXA-48 by broth microdilution method; assay type: functional
Klebsiella pneumoniae [38] = experiment: Synergistic antibacterial activity against Klebsiella pneumoniae CAV 1636 producing OXA-181 assessed as meropenem MIC at 4 ug/ml by broth microdilution method; assay type: functional; details: dose 4 µg/ml

Row | Compound | K (Bacteria) | MIC (Pseudomonas aeruginosa [1]) | MIC (Escherichia coli [2]) | MIC (Escherichia coli [3]) | MIC (Escherichia coli [4]) | MIC (Acinetobacter baumannii [5]) | MIC (Acinetobacter baumannii [6]) | MIC (Klebsiella pneumoniae [7]) | MIC (Klebsiella pneumoniae [8]) | MIC (Klebsiella pneumoniae [9]) | MIC (Klebsiella pneumoniae [10]) | MIC (Acinetobacter baumannii [11]) | MIC (Acinetobacter baumannii [12]) | MIC (Acinetobacter baumannii [13]) | MIC (Acinetobacter baumannii [14]) | MIC (Escherichia coli [15]) | MIC (Escherichia coli [16]) | MIC (Escherichia coli [17]) | MIC (Acinetobacter baumannii [18]) | MIC (Klebsiella pneumoniae [19]) | also measured
1 | O=C(NNC(=O)[C@@H]1CC[C@@H]2CN1C(=O)N2OS(=O)(=O)O)[C@@H]1CCCNC1 [ZIDEBACTAM] | 1.1 10^-3/s | 8 µg/mL (≈ 20.4 µM) | ≤ 0.12 µg/mL | ≤ 0.12 µg/mL | ≤ 0.12 µg/mL | 0.25 µg/mL | 16 µg/mL | ≤ 0.12 µg/mL | ≤ 0.12 µg/mL | ≤ 0.12 µg/mL | ≤ 0.12 µg/mL | 8 µg/mL | 16 µg/mL | 8 µg/mL | 1 µg/mL | ≤ 0.12 µg/mL | ≤ 0.12 µg/mL | ≤ 0.12 µg/mL | 0.5 µg/mL | ≤ 0.12 µg/mL | MIC (Klebsiella pneumoniae [20]): ≤ 0.12 µg/mL; MIC (Klebsiella pneumoniae [21]): ≤ 0.12 µg/mL; MIC (Klebsiella pneumoniae [22]): ≤ 0.12 µg/mL; MIC (Klebsiella pneumoniae [23]): ≤ 0.12 µg/mL; MIC (Pseudomonas aeruginosa [24]): 16 µg/mL; MIC (Acinetobacter baumannii [25]): 16 µg/mL; MIC (Acinetobacter baumannii [26]): > 16 µg/mL; MIC (Klebsiella pneumoniae [27]): ≤ 0.12 µg/mL; MIC (Klebsiella pneumoniae [28]): ≤ 0.12 µg/mL; MIC (Klebsiella pneumoniae [29]): ≤ 0.12 µg/mL; MIC (Klebsiella pneumoniae [30]): ≤ 0.12 µg/mL; MIC (Klebsiella pneumoniae [31]): ≤ 0.12 µg/mL; MIC (Klebsiella pneumoniae [32]): ≤ 0.12 µg/mL; MIC (Klebsiella pneumoniae [33]): ≤ 0.12 µg/mL; MIC (Klebsiella pneumoniae [34]): ≤ 0.12 µg/mL; MIC (Pseudomonas aeruginosa [35]): 8 µg/mL; MIC (Acinetobacter baumannii [36]): > 16 µg/mL
2 | O=C(NNC(=O)[C@@H]1CC[C@@H]2CN1C(=O)N2OS(=O)(=O)O)[C@@H]1CCNC1 | 9 10^-4/s | 4 µg/mL (≈ 10.6 µM) | ≤ 0.12 µg/mL | ≤ 0.12 µg/mL | ≤ 0.12 µg/mL | 0.5 µg/mL | 16 µg/mL | ≤ 0.12 µg/mL | ≤ 0.12 µg/mL | ≤ 0.12 µg/mL | ≤ 0.12 µg/mL | 8 µg/mL | 16 µg/mL | 16 µg/mL | 1 µg/mL | ≤ 0.12 µg/mL | ≤ 0.12 µg/mL | ≤ 0.12 µg/mL | 0.5 µg/mL | ≤ 0.12 µg/mL | MIC (Klebsiella pneumoniae [37]): > 16 µg/mL; MIC (Klebsiella pneumoniae [20]): ≤ 0.12 µg/mL; MIC (Klebsiella pneumoniae [21]): ≤ 0.12 µg/mL; MIC (Klebsiella pneumoniae [22]): ≤ 0.12 µg/mL; MIC (Klebsiella pneumoniae [23]): ≤ 0.12 µg/mL; MIC (Pseudomonas aeruginosa [24]): 4 µg/mL; MIC (Acinetobacter baumannii [25]): 16 µg/mL; MIC (Klebsiella pneumoniae [27]): ≤ 0.12 µg/mL; MIC (Klebsiella pneumoniae [28]): ≤ 0.12 µg/mL; MIC (Klebsiella pneumoniae [38]): ≤ 0.12 µg/mL; MIC (Klebsiella pneumoniae [29]): ≤ 0.12 µg/mL; MIC (Klebsiella pneumoniae [30]): ≤ 0.12 µg/mL; MIC (Klebsiella pneumoniae [31]): ≤ 0.12 µg/mL; MIC (Klebsiella pneumoniae [32]): ≤ 0.12 µg/mL; MIC (Klebsiella pneumoniae [33]): ≤ 0.12 µg/mL; MIC (Klebsiella pneumoniae [34]): ≤ 0.12 µg/mL; MIC (Pseudomonas aeruginosa [35]): 0.5 µg/mL; MIC (Acinetobacter baumannii [36]): > 16 µg/mL
